Experimental data taken from ChEMBL document CHEMBL3580583, “17-Norpimaranes and (9βH)-17-Norpimaranes from the Tuber of Icacina trichantha” (J Nat Prod, 2015).
pIC50: −log10 of the molar value.

Key:
Type in all cases: functional, cell-based
MDA-MB-435 = experiment: Cytotoxicity against human MDA-MB-435 cells assessed as cell viability after 72 hrs by commercial absorbance assay; conditions: MDA-MB-435, 72 h
How it was run: (§1)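 Cells from ATCC grown at 37°C, 5% CO₂ in RPMI 1640 with 10% FBS, penicillin 100 units/mL and streptomycin 100 µg/mL. Log-phase cells were trypsinized, washed twice, seeded at 5,000/well and incubated overnight. Samples in DMSO were added at 20, 4, 0.8, 0.16 and 0.032 µM (0.5% DMSO) for 72 h at 37°C. Viability was read by CellTiter 96 AQueous One absorbance; IC₅₀ relative to DMSO control.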

MDA-MB-231 = experiment: Cytotoxicity against human MDA-MB-231 cells assessed as cell viability after 72 hrs by commercial absorbance assay; conditions: MDA-MB-231, 72 h; how it was run: as §1
OVCAR-3 = experiment: Cytotoxicity against human OVCAR3 cells assessed as cell viability after 72 hrs by commercial absorbance assay; conditions: OVCAR-3, 72 h; how it was run: as §1

C[C@@]12CC[C@@H]3C(=C[C@H]4OC(=O)[C@]5(C)[C@H]4[C@]34CCC5(O)OC4)[C@]1(O)OC[C@H]2O
pIC50 (MDA-MB-435): 5.90
pIC50 (MDA-MB-231): 5.14
pIC50 (OVCAR-3): 5.12

C[C@@]12CC[C@@H]3C(=C[C@H]4OC(=O)[C@]5(C)[C@H]4[C@]34CCC5(O)OC4)[C@@H]1OC[C@H]2O
pIC50 (MDA-MB-435): 5.78
pIC50 (MDA-MB-231): 5.43
pIC50 (OVCAR-3): 5.39

C[C@]12C(=O)O[C@@H]3C[C@H]4C5=C(CC[C@H]4[C@@]4(CCC1(O)OC4)[C@@H]32)C(=O)CO5
pIC50 (MDA-MB-435): 6.18
pIC50 (MDA-MB-231): 6.17
pIC50 (OVCAR-3): 5.98

C[C@]12C(=O)O[C@@H]3C[C@H]4c5occc5C(=O)C[C@H]4[C@@]4(COC1(O)C[C@@H]4O)[C@@H]32
pIC50 (MDA-MB-435): 5.19
pIC50 (MDA-MB-231): 4.96
pIC50 (OVCAR-3): 4.73

C[C@]12C(=O)O[C@@H]3Cc4c(ccc5ccoc45)C4(CCC1(O)OC4)[C@@H]32 (stereo partly specified)
pIC50 (MDA-MB-435): < 4.70
pIC50 (MDA-MB-231): < 4.70
pIC50 (OVCAR-3): 4.75

COc1cc2c(c3occc13)C[C@H]1OC(=O)[C@]3(C)[C@H]1C21CCC3(O)OC1 (stereo partly specified)
pIC50 (MDA-MB-435): < 4.70
pIC50 (MDA-MB-231): < 4.70
pIC50 (OVCAR-3): < 4.70

COc1cc2c(c3occc13)C[C@H]1OC(=O)[C@]3(C)[C@H]1[C@@]21CO[C@](O)(C1)[C@@H]3O
pIC50 (MDA-MB-435): < 4.70
pIC50 (MDA-MB-231): < 4.70
pIC50 (OVCAR-3): < 4.70

COc1cc2c(c3occc13)C[C@H]1OC(=O)[C@]3(C)[C@H]1[C@@]21CO[C@](O)(C1)[C@H]3O
pIC50 (MDA-MB-435): < 4.70
pIC50 (MDA-MB-231): < 4.70
pIC50 (OVCAR-3): < 4.70

C[C@]12C(=O)O[C@@H]3C[C@H]4c5occc5C(=O)C[C@H]4C4(CCC1(O)OC4)[C@@H]32 (stereo partly specified)
pIC50 (MDA-MB-435): < 4.70
pIC50 (MDA-MB-231): < 4.70
pIC50 (OVCAR-3): < 4.70

C[C@]12C(=O)O[C@@H]3C[C@@]4(O)c5occc5C(=O)C[C@H]4C4(CCC1(O)OC4)[C@@H]32 (stereo partly specified)
pIC50 (MDA-MB-435): 5.21
pIC50 (MDA-MB-231): 5.05
pIC50 (OVCAR-3): 4.98

C[C@]12C(=O)O[C@@H]3C[C@@H]4[C@@H](CCC5=CC(=O)O[C@@H]54)C4(CCC1(O)OC4)[C@@H]32 (stereo partly specified)
pIC50 (MDA-MB-435): < 4.70
pIC50 (MDA-MB-231): < 4.70
pIC50 (OVCAR-3): < 4.70

CC[C@]1(O)C[C@@H]2CN(CCc3c([nH]c4ccccc34)[C@@](C(=O)OC)(c3cc4c(cc3OC)N(C)[C@H]3[C@@](O)(C(=O)OC)[C@H](OC(C)=O)[C@]5(CC)C=CCN6CC[C@]43[C@@H]65)C2)C1 [VINBLASTINE]
pIC50 (MDA-MB-435): 9.31
pIC50 (MDA-MB-231): 8.06
pIC50 (OVCAR-3): 8.74
